pIC50: −log10 of the molar value.
Key:
Mus musculus [1] = test: Toxicity in BALB/cA nude mouse assessed as change in body weight at 12 mg/kg, iv; settings: in vivo
SK-OV-3 = test: Cytotoxicity against human SKOV3 cells after 72 hrs by SRB assay; assay type: functional, cell-based; settings: SK-OV-3, 72 h
Outline: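 SK-OV-3 ovarian cells were grown in RPMI 1640 with 10% FBS at 37 °C and 5% CO2, seeded at 0.4–1.0 × 10⁴ cells/well and treated after 24 h. Compounds were dissolved in DMSO (≤0.1% final) and tested at at least five concentrations for 72 h. Growth was read by SRB at OD 520 nm; tests were run 3 times in quadruplicate. IC50 came from survival-versus-concentration curves.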

Mus musculus [2] = test: Toxicity in BALB/cA nude mouse assessed as survival at 16 mg/kg, iv; settings: in vivo
A549 [3] = test: Antitumor activity against human A549 cells xenografted BALB/cA mouse at 12 mg/kg, iv relative to control; assay type: functional
Outline: (§1)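 A549 NSCLC cells were injected s.c. into BALB/cA nude mice (18 ± 3 g, 6 per group). After 2–3 passages, tumors were grafted s.c. at the right oxter. Once tumors were palpable (about 100–300 mm³ in methods; 80–150 mm³ in table footnote), mice were randomized to untreated, docetaxel or treated groups, dosed i.v., and measured by calipers 3 times weekly. T/C% = mean treated/mean control tumor volume × 100, read at day 14.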

[4] = Toxicity in Kunming mouse assessed as survival; assay type: organism-based; settings: in vivo
Outline: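 Healthy Kunming mice of both sexes, 18–22 g, split into 7 weight-matched groups of 10. Single i.p. dose at 92.0, 115.0, 143.0, 179.0, 224.0, 280.0 or 350.0 mg/kg. Behaviour, body weight and deaths recorded over 14 days. LD₅₀ with 95% confidence limits derived by the Bliss method.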

Mus musculus [5] = test: Toxicity in BALB/cA nude mouse assessed as change in body weight at 16 mg/kg, iv; settings: in vivo
A549 [6] = test: Antitumor activity against human A549 cells xenografted BALB/cA mouse at 16 mg/kg, iv relative to control; assay type: functional
Outline: as §1

Mus musculus [7] = test: Toxicity in BALB/cA nude mouse assessed as survival at 12 mg/kg, iv; settings: in vivo
Mus musculus [8] = test: Toxicity in BALB/cA nude mouse assessed as survival at 18 mg/kg, iv; settings: in vivo
A549 [9] = test: Antitumor activity against human A549 cells xenografted BALB/cA mouse at 18 mg/kg, iv relative to control; assay type: functional
Outline: as §1

Mus musculus [10] = test: Toxicity in BALB/cA nude mouse assessed as change in body weight at 18 mg/kg, iv; settings: in vivo

Compound	Activity (Mus musculus [1]) [%]	pIC50 (SK-OV-3)	Activity (Mus musculus [2])	T/C (A549 [3]) [%]	LD50 [4] [mg/kg]	Activity (Mus musculus [5]) [%]	T/C (A549 [6]) [%]	Activity (Mus musculus [7])	Activity (Mus musculus [8])	T/C (A549 [9]) [%]	Activity (Mus musculus [10]) [%]
CC(=O)O[C@@]12CO[C@@H]1C[C@H](O)[C@@]1(C)C(=O)[C@H](O)C3=C(C)[C@@H](OC(=O)[C@H](O)[C@@H](NC(=O)OC(C)(C)CF)c4ccccc4)C[C@@](O)([C@@H](OC(=O)c4ccccc4)[C@H]21)C3(C)C	-19.1	8.42	Non-toxic	41.5	74.1	-22	37.9	Non-toxic	–	–	–
CC(=O)O[C@@]12CO[C@@H]1C[C@H](O)[C@@]1(C)C(=O)[C@H](O)C3=C(C)[C@@H](OC(=O)[C@H](O)[C@@H](NC(=O)OC(C)(C)C(F)(F)F)c4ccccc4)C[C@@](O)([C@@H](OC(=O)c4cccc(F)c4)[C@H]21)C3(C)C	–	7.47	–	–	–	–	–	–	–	–	–
CC(=O)O[C@@]12CO[C@@H]1C[C@H](O)[C@@]1(C)C(=O)[C@H](O)C3=C(C)[C@@H](OC(=O)[C@H](O)[C@@H](NC(=O)OC(C)(C)CF)c4ccccc4)C[C@@](O)([C@@H](OC(=O)c4cccc(F)c4)[C@H]21)C3(C)C	-18	10.52	–	53.7	–	–	–	Non-toxic	Non-toxic	30.2	-31.3
CC(=O)O[C@@]12CO[C@@H]1C[C@H](O)[C@@]1(C)C(=O)[C@H](O)C3=C(C)[C@@H](OC(=O)[C@H](O)[C@@H](NC(=O)OC(C)(C)C(F)(F)F)c4ccccc4)C[C@@](O)([C@@H](OC(=O)c4ccccc4)[C@H]21)C3(C)C	0	11.00	–	91.8	–	–	–	Non-toxic	Non-toxic	72	-9.7
CC(=O)O[C@@]12CO[C@@H]1C[C@H](O)[C@@]1(C)C(=O)[C@H](O)C3=C(C)[C@@H](OC(=O)[C@H](O)[C@@H](NC(=O)OC(C)(C)C(F)F)c4ccccc4)C[C@@](O)([C@@H](OC(=O)c4ccccc4)[C@H]21)C3(C)C	0	10.70	–	91.5	–	–	–	Non-toxic	Non-toxic	83.5	-7.7
CC(=O)O[C@@]12CO[C@@H]1C[C@H](O)[C@@]1(C)C(=O)[C@H](O)C3=C(C)[C@@H](OC(=O)[C@H](O)[C@@H](NC(=O)OC(C)(C)C(F)F)c4ccccc4)C[C@@](O)([C@@H](OC(=O)c4cccc(F)c4)[C@H]21)C3(C)C	-16.5	10.30	–	51.7	–	–	–	Non-toxic	Non-toxic	24.4	-26.7
CC(=O)O[C@@]12CO[C@@H]1C[C@H](O)[C@@]1(C)C(=O)[C@H](O)C3=C(C)[C@@H](OC(=O)[C@H](O)[C@@H](NC(=O)OC(C)(C)C)c4ccccc4)C[C@@](O)([C@@H](OC(=O)c4ccccc4)[C@H]21)C3(C)C.O.O.O [DOCETAXEL]	-19.6	8.47	–	43	–	–	–	Non-toxic	–	–	–

— ChEMBL document CHEMBL1153862, “Design, synthesis and biological evaluation of novel fluorinated docetaxel analogues” (Eur J Med Chem, 2009)
